Experiment [1] deals with T1, Sodium- and chloride-dependent GABA transporter 2 (Mus musculus, UniProt P31649).
T1 sequence (P31649 whole entry): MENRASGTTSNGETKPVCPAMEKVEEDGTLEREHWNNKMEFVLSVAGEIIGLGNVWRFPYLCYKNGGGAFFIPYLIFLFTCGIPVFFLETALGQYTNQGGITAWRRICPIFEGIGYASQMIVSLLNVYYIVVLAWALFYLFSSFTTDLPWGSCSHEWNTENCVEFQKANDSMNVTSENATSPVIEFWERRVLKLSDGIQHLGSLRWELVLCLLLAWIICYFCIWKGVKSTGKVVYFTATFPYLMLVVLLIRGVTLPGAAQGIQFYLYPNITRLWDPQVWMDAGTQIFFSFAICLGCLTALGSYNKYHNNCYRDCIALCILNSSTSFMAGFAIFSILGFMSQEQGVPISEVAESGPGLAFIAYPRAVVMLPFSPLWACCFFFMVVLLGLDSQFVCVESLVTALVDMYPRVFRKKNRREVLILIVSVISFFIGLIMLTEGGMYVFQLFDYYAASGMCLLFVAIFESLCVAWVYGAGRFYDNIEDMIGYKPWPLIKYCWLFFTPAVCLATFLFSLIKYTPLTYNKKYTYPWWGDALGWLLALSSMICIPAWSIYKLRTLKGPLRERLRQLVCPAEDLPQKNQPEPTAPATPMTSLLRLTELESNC
The experiment in a line: Inhibition of mouse GAT2-mediated [3H]GABA uptake expressed in human HEK cells. The method in brief: (§1)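 Specific [3H]GABA uptake was measured at the murine transporter subtype, and results are given as pIC50 ± SEM from three independent experiments, each run in triplicate.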

In experiment [2] the target is T2, Sodium- and chloride-dependent GABA transporter 3 (Mus musculus, UniProt P31650).
T2 sequence (P31650 whole entry): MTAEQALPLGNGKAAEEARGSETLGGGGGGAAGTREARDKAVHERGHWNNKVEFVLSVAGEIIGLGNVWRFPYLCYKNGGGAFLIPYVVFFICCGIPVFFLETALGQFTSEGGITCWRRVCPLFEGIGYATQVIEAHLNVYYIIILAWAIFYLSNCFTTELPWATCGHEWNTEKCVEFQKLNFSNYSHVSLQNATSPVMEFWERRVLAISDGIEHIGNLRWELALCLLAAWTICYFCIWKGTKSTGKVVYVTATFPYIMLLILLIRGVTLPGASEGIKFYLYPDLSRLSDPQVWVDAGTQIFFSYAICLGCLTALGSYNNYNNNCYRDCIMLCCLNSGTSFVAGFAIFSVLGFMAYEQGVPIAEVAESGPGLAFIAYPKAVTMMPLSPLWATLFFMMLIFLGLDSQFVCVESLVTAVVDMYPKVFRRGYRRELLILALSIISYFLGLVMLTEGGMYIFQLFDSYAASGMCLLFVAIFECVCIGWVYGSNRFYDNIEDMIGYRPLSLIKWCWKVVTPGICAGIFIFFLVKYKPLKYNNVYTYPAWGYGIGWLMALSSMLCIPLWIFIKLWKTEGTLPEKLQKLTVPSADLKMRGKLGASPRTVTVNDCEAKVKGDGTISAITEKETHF
The experiment in a line: Inhibition of mouse GAT3-mediated [3H]GABA uptake expressed in human HEK cells. The method in brief:
as §1

The nature of experiment [3]: Inhibition of mouse GAT3-mediated [3H]GABA uptake expressed in BHK cells.
Experiment [4] is described as follows: Inhibition of mouse GAT2-mediated [3H]GABA uptake expressed in BHK cells.

Broadly, the IC50 is the concentration that gives 50% inhibition. A higher IC50 goes with lower potency. With `COc1ccccc1C1(O)CCN(CCCn2c3ccccc3c3ccccc32)CC1`, the 50% inhibitory concentration (IC50) in experiment [1] worked out at 8.13 µM; in experiment [2], 11.7 µM; in experiment [3], 40.7 µM; in experiment [4], 1.41 µM. As for `c1ccc(C(CCCNCc2nnnn2C2CCCCC2)c2ccccc2)cc1`, the IC50 came to 21.9 µM in experiment [1] and 17.4 µM in experiment [2].

Take `c1ccc(Cn2nnnc2CNCCCC(c2ccccc2)c2ccccc2)cc1`: the IC50 in experiment [1] was determined as 15.5 µM; in experiment [2] it was 40.7 µM. With `C(CNCc1nnnn1C1CCCCC1)=C(c1ccccc1)c1ccccc1`, the IC50 in experiment [1] was 24.5 µM; in experiment [2] it was 18.2 µM. Consider `C(CNCc1nnnn1Cc1ccccc1)=C(c1ccccc1)c1ccccc1`, for which the IC50 in experiment [1] came out at 24.5 µM; in experiment [2], 34.7 µM. In experiment [2], `CC(C)(C)CC(C)(C)n1nnnc1CNC(c1ccccc1)c1ccccc1` came in with a half-maximal inhibitory concentration (IC50) of 60.3 µM.

Compound `c1ccc(C(NCc2nnnn2C2CCCCC2)c2ccccc2)cc1` had a concentration for half-maximal inhibition (IC50) in experiment [2] of 24.5 µM. Same read-out and setting: to `c1ccc(Cn2nnnc2CNC(c2ccccc2)c2ccccc2)cc1` belongs 16.2 µM.

The compound `c1ccc(Cn2nnnc2CNCC(c2ccccc2)c2ccccc2)cc1` registered an IC50 in experiment [2] of 44.7 µM.

`CC(C)(C)CC(C)(C)n1nnnc1CNCCC(c1ccccc1)c1ccccc1` yielded an IC50 in experiment [2] of 8.13 µM. On to `CC(C)(C)CC(C)(C)n1nnnc1CNCC=C(c1ccccc1)c1ccccc1`, for which the IC50 in experiment [1] was determined as 10.2 µM; in experiment [2] it was 22.9 µM. In experiment [2], `C(CCNCc1nnnn1C1CCCCC1)=C(c1ccccc1)c1ccccc1` came in with an IC50 of 21.4 µM. Take `CC(C)(C)CC(C)(C)n1nnnc1CNCCCC(c1ccccc1)c1ccccc1`: the results for the IC50 in experiment [1] and in experiment [2] were 16.6 µM and 12.9 µM, respectively. The compound `CC(C)(C)CC(C)(C)n1nnnc1CNCCC=C(c1ccccc1)c1ccccc1` showed an IC50 in experiment [2] of 12.3 µM.

(Values after BindingDB's records for doi:10.1016/j.bmc.2011.08.039 (Ludwig-Maximilians-University Munich, 2011).)
